Measurements reported in ChEMBL document CHEMBL4261567, “Phenylethynyl-substituted Heterocycles Inhibit Cyclin D1 and Induce the Expression of Cyclin-dependent Kinase Inhibitor p21Wif1/Cip1 in Colorectal Cancer Cells” (Medchemcomm, 2018).
Calls of active or inactive are those of the source. The rule behind the calls is not given here.

What was measured:
LS174T [1] = assay: Antiproliferative activity against human LS174T cells assessed as inhibition of cell proliferation at 10 uM after 4 days by Vi-Cell cell viability analyzer based method relative to control; assay type: functional; details: 96 h
Method in brief: (§1)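 Cells (colon LS174T, HT-29, Caco2; lung epithelial BEAS-2B; fibroblast HEL 299) were kept in RPMI or DMEM with 5% or 10% FBS plus 1% penicillin/streptomycin. 3 × 10^4 cells per well were exposed to DMSO or compound. After 4 days, cell number and viability were counted on a Vi-Cell analyzer. Results are given as percent inhibition of proliferation at the stated concentration.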

LS174T [2] = assay: Antiproliferative activity against human LS174T cells assessed as inhibition of cell proliferation at 1 uM after 4 days by Vi-Cell cell viability analyzer based method relative to control; assay type: functional; details: 96 h; method in brief: as §1
LS174T [3] = assay: Antiproliferative activity against human LS174T cells assessed as inhibition of cell proliferation at 100 nM after 4 days by Vi-Cell cell viability analyzer based method relative to control; assay type: functional; details: 96 h; method in brief: as §1
[4] = Cytotoxicity against human HEL299 cells assessed as inhibition of cell proliferation at 1 uM after 4 days by Vi-Cell cell viability analyzer based method relative to control; set-up: species or system HEL 299; method in brief: as §1
[5] = Cytotoxicity against human HEL299 cells assessed as inhibition of cell proliferation at 10 uM after 4 days by Vi-Cell cell viability analyzer based method relative to control; set-up: species or system HEL 299; method in brief: as §1
Caco-2 [6] = assay: Antiproliferative activity against human Caco2 cells assessed as inhibition of cell proliferation at 1 uM after 4 days by Vi-Cell cell viability analyzer based method relative to control; assay type: functional; details: Caco-2, 96 h; method in brief: as §1
[7] = Cytotoxicity against human BEAS2B cells assessed as inhibition of cell proliferation at 10 uM after 4 days by Vi-Cell cell viability analyzer based method relative to control; set-up: species or system BEAS-2B; method in brief: as §1
HT-29 [8] = assay: Antiproliferative activity against human HT-29 cells assessed as inhibition of cell proliferation at 1 uM after 4 days by Vi-Cell cell viability analyzer based method relative to control; assay type: functional; details: HT-29, 96 h; method in brief: as §1
[9] = Cytotoxicity against human BEAS2B cells assessed as inhibition of cell proliferation at 1 uM after 4 days by Vi-Cell cell viability analyzer based method relative to control; set-up: species or system BEAS-2B; method in brief: as §1
HT-29 [10] = assay: cells; details: Homo sapiens, HT-29, 96 h, read-out: INH
Caco-2 [11] = assay: cells; details: Homo sapiens, Caco-2, 96 h, read-out: INH
[12] = target: S-adenosylmethionine synthase isoform type-2 (Homo sapiens) (UniProt P31153); assay: Binding affinity to GST-tagged MAT2A (unknown origin) expressed in Escherichia coli BL21 by Western blot based pull down assay
Sequence of S-adenosylmethionine synthase isoform type-2 (Homo sapiens) (P31153 whole entry, looked up, canonical isoform): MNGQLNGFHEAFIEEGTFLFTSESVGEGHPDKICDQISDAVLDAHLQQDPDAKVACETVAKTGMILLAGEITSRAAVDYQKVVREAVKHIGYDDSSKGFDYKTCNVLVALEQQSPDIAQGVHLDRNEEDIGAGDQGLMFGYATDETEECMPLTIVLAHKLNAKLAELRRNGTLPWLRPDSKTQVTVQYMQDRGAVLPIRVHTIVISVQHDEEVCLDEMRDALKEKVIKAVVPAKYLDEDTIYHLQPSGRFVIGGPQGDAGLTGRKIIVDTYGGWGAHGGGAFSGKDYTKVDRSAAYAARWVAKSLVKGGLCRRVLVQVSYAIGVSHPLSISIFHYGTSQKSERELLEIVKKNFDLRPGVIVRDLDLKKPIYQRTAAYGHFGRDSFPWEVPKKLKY
Method in brief: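 Recombinant MAT2A was incubated with or without the biotinylated probe, and the complex was captured on streptavidin beads. Bound protein was eluted with 2.5 mM D-(+)-biotin, run on 10% SDS-PAGE, and detected by western blot with an anti-MAT2A antibody.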

LS174T [13] = assay: Antiproliferative activity against human LS174T cells assessed as inhibition of cell proliferation at 30 nM after 4 days by Vi-Cell cell viability analyzer based method relative to control; assay type: functional; details: 96 h; method in brief: as §1
[14] = target: G1/S-specific cyclin-D1 (Homo sapiens) (UniProt P24385); assay: Inhibition of cyclin D1 in human LS174T cells assessed as reduction in protein level at 300 nM by Western blot analysis; assay type: cell-based
Sequence of G1/S-specific cyclin-D1 (Homo sapiens) (P24385 whole entry): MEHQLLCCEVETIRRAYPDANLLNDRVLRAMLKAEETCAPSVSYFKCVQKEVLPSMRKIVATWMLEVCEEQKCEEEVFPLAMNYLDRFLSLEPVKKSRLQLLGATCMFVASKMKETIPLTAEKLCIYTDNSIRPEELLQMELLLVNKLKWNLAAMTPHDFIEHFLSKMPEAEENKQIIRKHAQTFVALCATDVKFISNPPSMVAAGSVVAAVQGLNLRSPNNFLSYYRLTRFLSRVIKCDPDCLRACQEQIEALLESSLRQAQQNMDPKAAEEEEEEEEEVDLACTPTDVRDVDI
Method in brief: (§2)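 LS174T cells were treated at 300 nM. Lysates were western blotted with antibodies to cyclin D1 and p21Wif1/Cip1, using β-tubulin as the loading control.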

LS174T [15] = assay: Antiproliferative activity against human LS174T cells assessed as inhibition of cell proliferation after 4 days by Vi-Cell cell viability analyzer based method; assay type: functional; details: 96 h
Method in brief: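 LS174T cells in RPMI or DMEM with 5% or 10% FBS plus 1% penicillin/streptomycin were seeded at 3 × 10^4 cells per well. They were treated with DMSO or a range of compound concentrations, and cell number and viability were counted on a Vi-Cell analyzer after 4 days. IC50 was fitted from the dose-response curve.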

[16] = target: G1/S-specific cyclin-D1 (Homo sapiens) (UniProt P24385); assay: Inhibition of cyclin D1 in human LS174T cells assessed as induction of p21 waf1/cip1 expression at 300 nM by Western blot analysis; assay type: cell-based; method in brief: as §2

Row | Structure (SMILES) | inhibition at 10 µM (LS174T [1]) | inhibition at 1 µM (LS174T [2]) | inhibition at 0.1 µM (LS174T [3]) | further results
1 | Fc1cccc(F)c1C#Cc1ccc2cnccc2c1 | 82.4% | 11.6% | – | –
2 | Fc1cccc(F)c1C#Cc1ccc2[nH]ccc2c1 | 91.5% | 52.9% | – | –
3 | O=C1CCCCN1c1ccc(C#Cc2c(F)cccc2F)cc1 | 68.1% | 6.4% | – | –
4 | Fc1cccc(F)c1C#Cc1ccc2ccccc2n1 | 93.8% | 67.3% | 6.1% | –
5 | Fc1cccc(F)c1C#Cc1ccc(N2CCOCC2)cc1 | 32.1% | 13% | – | –
6 | Fc1cccc(F)c1C#Cc1cncc2ccccc12 | 87.9% | 16.5% | – | –
7 | Fc1cccc(F)c1C#Cc1ccnc2cc(Cl)ccc12 | 74.3% | 36% | – | –
8 | Fc1ccc2cc(C#Cc3c(F)cccc3F)cnc2c1 | 95.1% | 69.4% | 14.8% | –
9 | CN1CCN(c2ncc(C#Cc3c(F)cccc3F)c3ccccc23)CC1 | 100% | 23.2% | – | –
10 | Nc1ccc2ncc(C#Cc3c(F)cccc3F)cc2c1 | 9.2% | – | – | –
11 | Fc1cccc(F)c1C#Cc1ccnc2ccccc12 | 59% | 15.4% | – | –
12 | Fc1cccc(F)c1C#Cc1ccc(-n2cccc2)nc1 | 95.3% | 80.5% | 0% | –
13 | Fc1cccc(F)c1C#Cc1cnc2c(F)cccc2c1 | 89.1% | 63.6% | 8.8% | –
14 | CN(C)c1ncc(C#Cc2c(F)cccc2F)c2ncccc12 | 85.2% | 87.9% | 59.5% | –
15 | Fc1cccc(F)c1C#Cc1cccc2cnccc12 | 93.6% | 64.2% | – | –
16 | O=c1[nH]cc(F)c(=O)[nH]1 [FLUOROURACIL] | 82.3% | 6.5% | – | inhibition at 96 h, 1 µM [4]: 12.1%; inhibition at 96 h, 10 µM [5]: 64.6%; inhibition at 1 µM (Caco-2 [6]): 37.7%; inhibition at 96 h, 10 µM [7]: 57.5%; inhibition at 1 µM (HT-29 [8]): 11.6%; inhibition at 96 h, 1 µM [9]: 4.5%; inhibition at 10 µM (HT-29 [10]): 82.9%; inhibition at 10 µM (Caco-2 [11]): 60.2%
17 | CN(C)c1cnc(C#Cc2c(F)cccc2F)cn1 | 91.6% | 22.9% | – | –
18 | Fc1cccc(F)c1C#Cc1nccc2ccccc12 | 96.7% | 35.4% | – | –
19 | Fc1ccc2ccnc(C#Cc3c(F)cccc3F)c2c1 | 96.2% | 71.1% | 0% | –
20 | CN(CC(=O)NCCOCCOCCNC(=O)CCCC[C@@H]1SC[C@@H]2NC(=O)N[C@@H]21)c1ccc(C#Cc2c(F)cccc2F)c2ccccc12 | – | – | – | Activity [12]: Active
21 | Fc1cccc(F)c1C#Cc1cccc2cccnc12 | 92.7% | 47.6% | – | –
22 | CN(C)c1ccc(C#Cc2c(F)cccc2F)nc1 | 85.2% | 68.9% | 15.1% | –
23 | CN(C)c1ccc(C#Cc2c(F)cccc2F)cn1 | 83.6% | 77.9% | 0% | –
24 | Cn1ccc2cc(C#Cc3c(F)cccc3F)ccc21 | 95.2% | 77.7% | 3% | –
25 | Fc1cccc(F)c1C#Cc1ccc2cccnc2c1 | 99.4% | 90.7% | 2.9% | –
26 | Cc1ccc(C)n1-c1ccc(C#Cc2c(F)cccc2F)cc1 | 78.8% | 20.9% | – | –

Row | Structure (SMILES) | inhibition at 10 µM (LS174T [1]) | inhibition at 1 µM (LS174T [2]) | inhibition at 0.1 µM (LS174T [3]) | further results
27 | Fc1cccc(F)c1C#Cc1ccc2ncccc2c1 | 80.1% | 11% | – | –
28 | Fc1cccc(F)c1C#Cc1ccc2[nH]ncc2c1 | 82.9% | 17.6% | – | –
29 | CN(C)c1ncc(C#Cc2c(F)cccc2F)c2ccccc12 | 97.6% | 99.5% | 81.7% | inhibition at 96 h, 1 µM [4]: 13.9%; inhibition at 0.03 µM (LS174T [13]): 86%; inhibition [14]: Active; inhibition at 96 h, 10 µM [5]: 11.7%; IC50 (LS174T [15]): 11.8 nM; inhibition [16]: Active; inhibition at 1 µM (Caco-2 [6]): 54.5%; inhibition at 96 h, 10 µM [7]: 16.2%; inhibition at 1 µM (HT-29 [8]): 35.9%; inhibition at 96 h, 1 µM [9]: 1.5%
30 | Fc1cccc(F)c1C#Cc1cccc2[nH]ncc12 | 96.2% | 19.8% | – | –
31 | Cn1ncc2ccc(C#Cc3c(F)cccc3F)cc21 | 98.1% | 85.9% | 0% | –
32 | Fc1cccc(F)c1C#Cc1ccc2c(Cl)ccnc2c1 | 70.8% | 23.1% | – | –
33 | Fc1cccc(F)c1C#Cc1cnc2ccccc2c1 | 90.4% | 41.7% | 0% | –
34 | Fc1cccc(F)c1C#Cc1cnc2[nH]ccc2c1 | 77.9% | 17.3% | – | –
35 | Fc1cccc(F)c1C#Cc1cccc2ncccc12 | 94.7% | 43.1% | – | –
36 | Nc1ccnc2ccc(C#Cc3c(F)cccc3F)cc12 | 93.9% | 66.2% | 0% | –
37 | Fc1cccc(F)c1C#Cc1ccc2nc(Cl)ccc2c1 | 63.3% | 21.2% | – | –
38 | Cn1ncc2cc(C#Cc3c(F)cccc3F)ccc21 | 94.6% | 58.4% | 0% | –
39 | Fc1cccc(F)c1C#Cc1cnc2ccccc2c1Cl | 80.4% | 51.5% | 0% | –
40 | CN(C)c1ccc2cc(C#Cc3c(F)cccc3F)ccc2n1 | 38.7% | 2% | – | –
41 | CN1CCN(c2ccc(C#Cc3c(F)cccc3F)cc2)CC1 | 99.6% | 19.9% | – | –
42 | Fc1cccc(F)c1C#Cc1ccc(-n2cccc2)cc1 | 96.7% | 77.5% | 11% | –
43 | CN(C)c1ccc(C#Cc2c(F)cccc2F)cc1 | – | – | – | inhibition [14]: Active; IC50 (LS174T [15]): 25.1 nM; inhibition [16]: Active
44 | Fc1cccc(F)c1C#Cc1ccc2cn[nH]c2c1 | 97% | 81.5% | – | –
45 | Nc1ccnc2cc(C#Cc3c(F)cccc3F)ccc12 | 97.7% | 23.6% | – | –
46 | Nc1ncc(C#Cc2c(F)cccc2F)c2ccccc12 | 93.1% | 86.2% | 35.5% | –
47 | Fc1cccc(F)c1C#Cc1ccc2cncnc2c1 | 96.3% | 33.8% | – | –
48 | Fc1cccc(F)c1C#Cc1cnc(Cl)c2ccccc12 | 94% | 48.1% | 0.8% | –
49 | Fc1cccc(F)c1C#Cc1cc2ccccc2nc1Cl | 85.1% | 28.4% | – | –
50 | CNc1ncc(C#Cc2c(F)cccc2F)c2ccccc12 | 98.9% | 99.8% | 99.5% | inhibition at 96 h, 1 µM [4]: 6.3%; inhibition at 0.03 µM (LS174T [13]): 94.5%; inhibition [14]: Active; inhibition at 96 h, 10 µM [5]: 9.5%; IC50 (LS174T [15]): 4.2 nM; inhibition [16]: Active; inhibition at 1 µM (Caco-2 [6]): 58.3%; inhibition at 96 h, 10 µM [7]: 19.2%; inhibition at 1 µM (HT-29 [8]): 76.8%; inhibition at 96 h, 1 µM [9]: 5.8%
51 | Fc1cccc(F)c1C#Cc1ccc2nccc(Cl)c2c1 | 89.7% | 43.8% | – | –
